The list is not random: actives were taken first. Their share in the collection is about 4.8%.
PAFAH1B2 inh: inhibitors of human PAFAH1B2; inhibition, % at 3.39 µM; AID 492953; P68402; 340,000 tested, 1.2% active; recombinant PAFAH1B2, FP-rhodamine activity probe, fluorescence polarization;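 active means inhibition above the mean of all tested compounds plus 3 SD, cut at about 24% in these data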;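 further: 0% = enzyme with DMSO and 100% = wells lacking PAFAH1B2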
GRIN3A LBD mod: NR3A (human) ligand-binding domain modulation; NR3A LBD differential scanning fluorimetry, Tm shift; 0% = protein alone, 100% = glycine-bound protein; Tm shift relative to glycine control, % at 25 µM; 340,000 tested, 2.5% active; AID 1259313;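 active means melting temperature shift of at least 10% of the positive control shift, at one fixed dose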
PAFAH2 inh: PAFAH2 (human) inhibition; Q99487; recombinant PAFAH2, FP-rhodamine activity probe, fluorescence polarization; inhibition, % at 3.39 µM; 340,000 tested, 0.99% active;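 active means inhibition above the mean over all tested compounds plus 3 SD, cut at about 30% in these data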;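 further: inhibitors block probe labeling of enzyme so polarization drops; 0% = enzyme with DMSO and 100% = wells lacking PAFAH2 protein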
PAFAH1B3 FP inh: blocks human PAF acetylhydrolase 1B catalytic subunit 3; recombinant PAFAH1B3, FP-rhodamine probe, fluorescence polarization; Q15102; AID 492972; inhibition, % at 3.39 µM; 340,000 tested, 0.28% active;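 active means inhibition above the screen-wide average of all tested compounds plus 3 SD, cut at about 25% in these data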;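 further: 0% = enzyme with DMSO only and 100% = wells lacking PAFAH1B3 protein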
Target sequence (Q15102 whole entry, looked up): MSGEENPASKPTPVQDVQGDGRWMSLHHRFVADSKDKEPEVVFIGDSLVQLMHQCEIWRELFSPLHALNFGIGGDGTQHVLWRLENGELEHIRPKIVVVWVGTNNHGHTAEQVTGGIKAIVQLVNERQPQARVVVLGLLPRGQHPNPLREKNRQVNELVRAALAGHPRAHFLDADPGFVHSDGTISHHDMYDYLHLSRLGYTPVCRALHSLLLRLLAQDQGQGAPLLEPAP
UCH37 DUB inh: blocks the human deubiquitinase UCH37. Q9Y5K5. purified proteasome/UCH37, Ub-AMC cleavage fluorescence. inhibition, % (test concentration not listed). 330,000 tested, 0.33% active. AID 588478;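 active means mean inhibition over replicate wells above about 20%, limit read from the data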;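 further: 0% = compound-free wells with enzyme and 100% = wells lacking proteasome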
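Signal – fluorescence, ex 355 nm, em 460 nm · System – Proteasome-bound UCH37 · Input – 0.15 nM proteasome as dispensed · Timing – 30 min preincubation with enzyme, 25 min cleavage at room temperature · Read-out basis – percent inhibition of cleavage signal versus uninhibited and no-proteasome wells · Medium – Tris-HCl pH 7.4 with ATP-MgCl2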
pPAFAH inh: inhibitors of human plasma PAF acetylhydrolase (pPAFAH) | recombinant pPAFAH, FP-rhodamine probe fluorescence polarization | inhibition, % at 3.39 µM | AID 463082 | Q13093 | 330,000 tested, 1.5% active;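 active means inhibition above the mean inhibition across the screen plus 3 SD, cut at about 25% in these data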;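 further: inhibitors block binding of the rhodamine activity-based probe so polarization drops; 0% = enzyme with DMSO and 100% = wells lacking pPAFAH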
Target sequence (Q13093 whole entry, looked up): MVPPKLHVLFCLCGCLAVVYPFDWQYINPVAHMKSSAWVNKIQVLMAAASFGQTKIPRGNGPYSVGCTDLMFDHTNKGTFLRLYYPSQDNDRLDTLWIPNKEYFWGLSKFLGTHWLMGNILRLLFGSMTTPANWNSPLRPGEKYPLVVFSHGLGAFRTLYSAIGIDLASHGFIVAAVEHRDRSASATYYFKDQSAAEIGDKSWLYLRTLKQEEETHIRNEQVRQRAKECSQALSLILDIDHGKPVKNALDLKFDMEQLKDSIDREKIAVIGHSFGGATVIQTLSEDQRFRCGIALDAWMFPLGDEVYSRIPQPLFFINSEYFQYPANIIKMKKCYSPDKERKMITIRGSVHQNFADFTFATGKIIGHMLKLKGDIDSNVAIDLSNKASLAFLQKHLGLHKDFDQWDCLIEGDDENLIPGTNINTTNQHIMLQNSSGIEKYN
Starred values were filed as active, the others as inactive; i = inactive; nt = no result given.

SMILES	PAFAH1B2 inh	GRIN3A LBD mod	PAFAH2 inh	PAFAH1B3 FP inh	UCH37 DUB inh	pPAFAH inh
O=C(Nc1cccc(-c2cn3ccsc3n2)c1)c1ccccc1	2	21*	4	13	6	1
Cc1cccc(NN=Cc2ccc(C)s2)c1	nt	nt	nt	nt	5	nt
COc1ccc(C(=O)NN=Cc2ccc3cccc(OCc4ccccc4)c3n2)cc1	nt	nt	nt	nt	-231	nt
O=C(CSc1nc2ccccc2o1)N/N=C/c1ccc(O)c(O)c1	5	10	22	1	nt	13
N#CC(C#N)=Cc1cc2ccccc2nc1N1CCOCC1	3	0	-5	1	1	-4
O=C(COC(=O)CCN1C(=O)/C(=C\C=C\c2ccccc2)SC1=S)Nc1ccc(Br)cc1	8	10*	1	3	nt	10
CNc1nc(NCCOC23CC4CC(CC(C4)C2)C3)nc(OCC(F)(F)F)n1	31*	-2	6	3	-2	-1
Cc1cnc(C(=O)OCC(=O)Nc2c(Cl)cc(Cl)cc2Cl)cn1	3	-1	0	2	-1	-3
CCOC(=O)C1CCN(C(=O)c2ccc3c(=O)n4c(nc3c2)CCCCC4)CC1	-5	-2	4	2	1	4
Cc1ccc(S(=O)(=O)Nc2ccc(NC(=O)CN3CCCCC3)c(Cl)c2)cc1	8	-3	3	10	2	26*
Cn1cc(C(=O)N/N=C/c2cccc([N+](=O)[O-])c2)c2ccccc21	nt	9	nt	nt	nt	-2
CCOC(=O)c1sc(=S)n(C)c1NC(=O)c1ccccc1	3	16*	16	12	6	4
Cc1ccc(NC(=O)NNS(=O)(=O)c2ccc(Br)cc2)cc1	8	8	3	-3	3	-1
CC(=NNc1nnc(-c2ccccc2)c(-c2ccccc2)n1)c1cccc([N+](=O)[O-])c1	nt	nt	nt	nt	7	nt
COc1ccc2cc(C(C)=NNC(=O)c3cc(-c4cccnc4)nc4ccccc34)ccc2c1	nt	nt	nt	nt	-16	nt
CCCCc1ccc(Nc2nc(CCC)cc(=O)[nH]2)cc1	1	1	0	2	1	29*
COc1ccc(N(C)C(=O)c2cnc(N3CCN(c4ncccn4)CC3)c3ccccc23)cc1	2	769*	-8	2	4	-4
CCCOc1ccc(/C=N/Nc2cccc([N+](=O)[O-])c2)c(O)c1	-1	33*	1	6	nt	11
O=C(NCCCN1CCCCCC1)c1ccc2c(c1)NC(=O)C(N1CCOCC1)S2 (stereo not given)	4	0	3	3	22*	3
Oc1c(CN2CCCCC2)cc(COCc2ccccc2)c2cccnc12	-2	-1	7	6	nt	6
COc1ccc(C(c2sc3nc(C)nn3c2O)N2CCC(C(N)=O)CC2)cc1OC (stereo not given)	3	-1	4	11	3	-2
COC(=O)c1sc(SC)c2c1CC(C)(C)CC2=NO	nt	nt	nt	nt	1	nt
Oc1ccc(Nc2ncnc3c2oc2ccccc23)cc1	2	16*	-2	1	nt	7
Nc1ccc(NC(=O)c2ccccc2)c2c1C(=O)c1ccccc1C2=O	-3	-1	-3	3	4	2
O=C(N/N=C/c1ccc(O)c(O)c1)c1cc(-c2ccccc2)nc2ccccc12	4	5	12	11	nt	23
SMILES	PAFAH1B2 inh	GRIN3A LBD mod	PAFAH2 inh	PAFAH1B3 FP inh	UCH37 DUB inh	pPAFAH inh
CC(=NNC(=O)c1ccccc1F)c1ccc(C#N)cc1	nt	nt	nt	nt	1	nt
O=C(Oc1c(-c2ccccc2)c(=O)n2c3c(cccc13)CC2)c1ccc(F)cc1	-1	-1	0	6	-9	-4
O=C(NNC(=O)c1cc(-c2cccnc2)nc2ccccc12)Nc1ccc(Cl)cc1	-6	26*	-10	-3	-1	-1
CC(C)[C@H](NC(=O)c1ccco1)C(=O)OCC(=O)c1ccc2c(c1)NC(=O)CO2	6	11*	0	3	3	2
CN(N=CCc1nnnn1-c1ccc(Cl)cc1)c1ccccc1	nt	nt	nt	nt	2	nt
COc1ccccc1NC(=O)Nc1ccc(F)c(F)c1	-1	23*	-3	5	3	6
CC(=O)Nc1ccc(NC(=O)C2CCCN2/C=C/C(=O)C(F)(F)F)cc1 (stereo not given)	2	1	7	2	9	3
CC(C)Cn1c(N)c(C(=O)COC(=O)c2c(O)c(Cl)cc(Cl)c2Cl)c(=O)n(C)c1=O	2	11*	5	5	2	5
COc1ccc2c(c1)oc(=O)c1c3ccccc3[nH]c21	1	21*	2	-13	-41	nt
CCc1cc2c(=O)c(-c3cscn3)coc2c(CN(C)C)c1O	4	-4	11	4	-349	27*
OC[C@@H]1[C@@H](c2ccc(Cl)cc2)C(c2ccccc2)=NN1c1ccccc1	3	24*	5	9	i	6
Cc1c(C(=O)N/N=C/c2ccccc2)[nH]c2ccc(Cl)cc12	1	30*	3	-1	nt	-2
CC1CCN(S(=O)(=O)c2cccc(C(=O)N(C)C3CCS(=O)(=O)C3)c2)CC1 (stereo not given)	33*	0	-5	7	5	2
COc1cccc2c1C(=O)c1c(O)c3c(c(O)c1C2=O)CC(O)(C(=O)CO)CC3OC1CC(N(C)C)C(O)C(C)O1 (stereo not given)	61*	2	60*	47*	nt	nt
O=C(NNC(=O)c1cc2ccccc2cc1O)Nc1ccc(Br)cc1	3	19*	-10	11	-74	26*
Cc1sc2nc(SCC(=O)c3cccs3)n(Cc3ccco3)c(=O)c2c1C	-2	11*	-17	-11	6	-6
CC(=O)Oc1ccc2c(=O)c(Oc3ccccc3)coc2c1OC(C)=O	-1	3	46*	-1	1	31*
Cc1ccc(OCC(=O)Nc2ccc3oc(=O)ccc3c2)cc1	-2	-18	-2	4	-15	-8
O=[N+]([O-])c1ccc(Nc2cccc(F)c2)nc1	5	25*	-3	12	4	0
CCNC(=O)n1nccc1C(C)Oc1ccc(Cl)cc1 (stereo not given)	58*	1	7	1	1	14
COc1ccccc1OC(=O)Cc1cccc2ccccc12	4	0	-2	9	-2	6
COc1cc2nc(Nc3cccc(F)c3)nc(N)c2cc1OC	-1	17*	6	10	-22	4
CC(=NNC(=O)c1ccc(=O)[nH]n1)c1cccnc1	nt	nt	nt	nt	0	nt
O=[N+]([O-])c1ccc(N=Nc2c(O)[nH]c3ccc(F)cc23)cc1	3	19*	-12	6	7	3
COc1cc(Cl)c(C)cc1NC(=O)CSC1=NCCS1	7	20*	6	6	3	1
COCCn1c(C)cc(C=NNC(=O)c2cc3ccccc3cc2O)c1C	nt	nt	nt	nt	0	nt
CCN1C(=O)/C(=C/C=C2/SCCN2C)SC1=S	-6	3	-3	4	8	2

High-throughput results: PubChem BioAssay, several laboratories
